# Experimental data as given in ChEMBL document CHEMBL1140177 (J Med Chem, 2008).
# Tests used:
# [1] = system: Human immunodeficiency virus 1; assay: Antiviral activity against HIV1 with reverse transcriptase Y181C mutant infected in human MT4 cells after 72 hrs in presence of 10% fetal bovine serum; type: functional; conditions: Human immunodeficiency virus 1, MT4, 72 h; read-out: CIC95
# Outline: (§1)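 Mutant HIV-1 spread was assayed in MT-4 human T-lymphoid cells kept in RPMI 1640 with 10% FBS. CIC95 is the concentration that inhibits viral spread by >95%. Values are geometric means of two determinations, or mean with standard deviation where n > 3. Cytotoxicity was checked up to an assay limit of 8.3 µM.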
# [2] = system: Human immunodeficiency virus 1; assay: Antiviral activity against wild type HIV1 infected in human MT4 cells after 72 hrs in presence of 10% fetal bovine serum; type: functional; conditions: Human immunodeficiency virus 1, MT4, 72 h; read-out: CIC95
# Outline: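 MT-4 human T-lymphoid cells in RPMI 1640 with 10% FBS. CIC95 is the concentration that inhibits viral spread by >95%. Values are either geometric means of two determinations or given with standard deviations for n > 3 or n > 50.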
# [3] = system: Human immunodeficiency virus 1; assay: Antiviral activity against HIV1 with reverse transcriptase K103N mutant infected in human MT4 cells after 72 hrs in presence of 10% fetal bovine serum; type: functional; conditions: Human immunodeficiency virus 1, MT4, 72 h; read-out: CIC95; outline: as §1
# [4] = system: Human immunodeficiency virus 1; assay: Antiviral activity against wild type HIV1 infected in human MT4 cells after 72 hrs in presence of 50% normal human serum; type: functional; conditions: Human immunodeficiency virus 1, MT4, 72 h; read-out: CIC95
# Outline: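 MT-4 human T-lymphoid cells in RPMI 1640 with 50% NHS. CIC95 is the concentration that inhibits viral spread by >95%. Values are either geometric means of two determinations or given with standard deviations for n > 3 or n > 50.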
# [5] = system: Human immunodeficiency virus 1; assay: Antiviral activity against HIV1 with reverse transcriptase G190S mutant in presence of 40% normal human serum; type: functional, organism-based
# [6] = system: Human immunodeficiency virus 1; assay: Antiviral activity against HIV1 with reverse transcriptase Y181C mutant in presence of 40% normal human serum; type: functional, organism-based
# [7] = system: Human immunodeficiency virus 1; assay: Antiviral activity against HIV1 with reverse transcriptase K103N/P225H mutant in presence of 40% normal human serum; type: functional, organism-based
# [8] = Clearance in Beagle dog at 2 mg/kg, po and 0.25 mg/kg, iv; type: ADME, organism-based, Canis lupus familiaris; conditions: in vivo
# Outline: (§2)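 Two beagle dogs, averaged. Oral dose 2 mpk in Imwitor/Tween; intravenous dose 0.25 mpk in DMSO.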
# [9] = system: Human immunodeficiency virus 1; assay: Antiviral activity against HIV1 with reverse transcriptase K103N/Y181C mutant in presence of 40% normal human serum; type: functional, organism-based
# [10] = biological target: Human immunodeficiency virus type 1 reverse transcriptase (Human immunodeficiency virus 1, UniProt Q72547, Y181C); assay: Inhibition of HIV1 RT polymerase Y181C mutant by SPA
# [11] = AUC in Sprague-Dawley rat at 10 mg/kg, po; type: ADME, organism-based; design: dose 10 mg/kg, route oral; conditions: plasma
# [12] = Volume of distribution in rhesus monkey at 10 mg/kg, po and 1 mg/kg, iv; type: ADME, organism-based, Macaca mulatta; conditions: in vivo
# Outline: (§3)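 Two rhesus macaques, averaged. Oral dose 10 mpk in Imwitor/Tween; intravenous dose 1 mpk in DMSO.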
# [13] = Oral bioavailability in Sprague-Dawley rat at 10 mg/kg; type: ADME, organism-based; conditions: in vivo
# [14] = Half life in Beagle dog at 2 mg/kg, po and 0.25 mg/kg, iv; type: ADME, organism-based, Canis lupus familiaris; conditions: in vivo; outline: as §2
# [15] = system: Human immunodeficiency virus 1; assay: Antiviral activity against HIV1 with reverse transcriptase Y188L mutant in presence of 40% normal human serum; type: functional, organism-based
# [16] = AUC in Beagle dog at 2 mg/kg, po; type: ADME, organism-based, Canis lupus familiaris; design: dose 2 mg/kg, route oral; conditions: plasma; outline: as §2
# [17] = system: Human immunodeficiency virus 1; assay: Antiviral activity against HIV1 with reverse transcriptase G190A mutant in presence of 40% normal human serum; type: functional, organism-based
# [18] = system: Human immunodeficiency virus 1; assay: Antiviral activity against HIV1 with reverse transcriptase L100I mutant in presence of 40% normal human serum; type: functional, organism-based
# [19] = Oral bioavailability in Beagle dog at 2 mg/kg; type: ADME, organism-based, Canis lupus familiaris; conditions: in vivo; outline: as §2
# [20] = system: Human immunodeficiency virus 1; assay: Antiviral activity against HIV1 with reverse transcriptase K103N/V179E mutant in presence of 40% normal human serum; type: functional, organism-based
# [21] = system: Human immunodeficiency virus 1; assay: Antiviral activity against HIV1 with reverse transcriptase K103N/G190A mutant in presence of 40% normal human serum; type: functional, organism-based
# [22] = Clearance in Sprague-Dawley rat at 10 mg/kg, po and 2 mg/kg, iv; type: ADME, organism-based; conditions: in vivo
# [23] = system: Human immunodeficiency virus 1; assay: Antiviral activity against wild type HIV1 in presence of 40% normal human serum; type: functional, organism-based
# Outline: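 Monogram Bioscience PhenoScreen cell-culture assay run with 40% NHS. […] Value is the geometric mean of n = 2.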
# [24] = Volume of distribution in Sprague-Dawley rat at 10 mg/kg, po and 2 mg/kg, iv; type: ADME, organism-based; conditions: in vivo
# [25] = Solubility at pH 7; type: physicochemical; conditions: buffer
# [26] = Oral bioavailability in rhesus monkey at 10 mg/kg; type: ADME, organism-based, Macaca mulatta; conditions: in vivo
# [27] = Solubility at pH 2; type: physicochemical; conditions: buffer
# [28] = Clearance in rhesus monkey at 10 mg/kg, po and 1 mg/kg, iv; type: ADME, organism-based, Macaca mulatta; conditions: in vivo; outline: as §3
# [29] = system: Human immunodeficiency virus 1; assay: Antiviral activity against HIV1 with reverse transcriptase Y181C/G190A mutant in presence of 40% normal human serum; type: functional, organism-based
# [30] = system: Human immunodeficiency virus 1; assay: Antiviral activity against HIV1 with reverse transcriptase K103N mutant in presence of 40% normal human serum; type: functional, organism-based
# [31] = biological target: Human immunodeficiency virus type 1 reverse transcriptase (Human immunodeficiency virus 1, UniProt Q72547, K103N); assay: Inhibition of HIV1 RT polymerase K103N mutant by SPA
# [32] = Half life in Sprague-Dawley rat at 10 mg/kg, po and 2 mg/kg, iv; type: ADME, organism-based; conditions: in vivo
# [33] = AUC in rhesus monkey at 10 mg/kg, po; type: ADME, organism-based, Macaca mulatta; design: dose 10 mg/kg, route oral; conditions: plasma
# [34] = Half life in rhesus monkey at 10 mg/kg, po and 1 mg/kg, iv; type: ADME, organism-based, Macaca mulatta; conditions: in vivo; outline: as §3
# [35] = Volume of distribution in Beagle dog at 2 mg/kg, po and 0.25 mg/kg, iv; type: ADME, organism-based, Canis lupus familiaris; conditions: in vivo; outline: as §2
# [36] = biological target: Human immunodeficiency virus type 1 reverse transcriptase (Human immunodeficiency virus 1, UniProt Q72547); assay: Inhibition of wild type HIV1 RT polymerase by SPA
# [37] = system: Human immunodeficiency virus 1; assay: Antiviral activity against HIV1 with reverse transcriptase K101E/G190A mutant in presence of 40% normal human serum; type: functional, organism-based
compound,measurement,setting,value
N#Cc1cc(Cl)cc(Oc2cc(OCc3n[nH]c4ccccc34)ccc2Cl)c1,IC95,[1],102 nM
same,IC95,[2],22.6 nM
same,IC95,[3],33 nM
same,IC95,[4],114 nM
N#Cc1cc(Cl)cc(Oc2cc(OCc3n[nH]c4ncccc34)ccc2Cl)c1,IC50,[5],6.8 nM
same,IC95,[1],22 nM
same,IC50,[6],4.1 nM
same,IC50,[7],4.8 nM
same,clearance,[8],8.9 mL/min/kg
same,IC50,[9],34.1 nM
same,IC50,[10],0.2 nM
same,AUC,[11],9.5 µM·h
same,Vd,[12],4.4 L/kg
same,bioavailability,[13],58%
same,half-life,[14],11.8 h
same,IC50,[15],900 nM
same,AUC,[16],1.6 µM·h
same,IC50,[17],1.8 nM
same,IC50,[18],1.1 nM
same,bioavailability,[19],17%
same,IC50,[20],6 nM
same,IC50,[21],4 nM
same,clearance,[22],28 mL/min/kg
same,IC50,[23],1.5 nM
same,Vd,[24],5.3 L/kg
same,solubility,[25],0.1 µg/mL
same,bioavailability,[26],3%
same,IC95,[2],10.3 nM
same,solubility,[27],< 0.1 µg/mL
same,IC95,[3],14.6 nM
same,clearance,[28],19 mL/min/kg
same,IC50,[29],17.1 nM
same,IC50,[30],2.5 nM
same,IC50,[31],0.5 nM
same,half-life,[32],4.1 h
same,AUC,[33],0.3 µM·h
same,half-life,[34],8.2 h
same,Vd,[35],2.6 L/kg
same,IC50,[36],0.4 nM
same,IC50,[37],4.8 nM
same,IC95,[4],34 nM
N#Cc1cc(Cl)cc(Oc2cc(OCc3n[nH]c4ccncc34)ccc2Cl)c1,IC95,[1],278 nM
same,IC50,[10],6.2 nM
same,IC95,[2],169 nM
same,IC95,[3],922 nM
same,IC50,[31],3.8 nM
same,IC50,[36],1.2 nM
same,IC95,[4],307 nM
